{
  "source": "ChEMBL document CHEMBL1123724",
  "about": "“A novel synthesis of colchicide and analogues from thiocolchicine and congeners: reevaluation of colchicide as a potential antitumor agent” (1987)",
  "key": {"[1]": {"target": "Tubulin beta chain (Bos taurus) (UniProt Q6B856)", "sequence (Q6B856 whole entry)": "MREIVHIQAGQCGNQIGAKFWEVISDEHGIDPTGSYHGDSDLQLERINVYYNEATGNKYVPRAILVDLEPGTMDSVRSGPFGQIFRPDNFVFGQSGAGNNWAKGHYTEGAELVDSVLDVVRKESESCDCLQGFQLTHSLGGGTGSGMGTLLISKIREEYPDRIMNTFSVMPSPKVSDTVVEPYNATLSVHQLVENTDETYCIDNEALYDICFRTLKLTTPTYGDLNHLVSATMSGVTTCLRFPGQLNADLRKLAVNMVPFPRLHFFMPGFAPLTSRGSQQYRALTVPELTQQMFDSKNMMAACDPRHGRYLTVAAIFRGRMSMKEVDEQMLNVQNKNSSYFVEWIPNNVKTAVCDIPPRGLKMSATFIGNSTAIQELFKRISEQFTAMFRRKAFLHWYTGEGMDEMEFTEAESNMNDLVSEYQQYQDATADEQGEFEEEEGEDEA", "conditions": "at 25 µM"}, "[2]": {"system": "Mus musculus", "test": "In vivo antitumor activity against P388 mouse leukemia and minimum affective dose (MED) which produced a T/C greater than the threshold value of 125 was reported.", "format": "functional", "conditions": "read-out: MED", "outline": "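P388 leukemia cells implanted intraperitoneally in mice. Drug given ip once daily for 9 days (QD1 × 9). T/C = median survival time of treated animals / median survival time of untreated controls × 100. Minimum effective dose is the lowest dose (mg/kg) giving T/C above the threshold of 125. Reported dose levels are those with the highest T/C.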"}, "[3]": {"system": "Mus musculus", "test": "In vivo antitumor activity against P388 mouse leukemia expressed as T/C (median survival time of treated animals / median survival time of untreated controls x 100) at a dose of 3.12 mg/kg", "format": "functional", "outline": "(§1)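 P388 leukemia implanted ip in mice, with ip dosing on a QD1 × 9 schedule. Read-out is T/C = median survival of treated animals / median survival of untreated controls × 100. Activity requires duplicate tests giving T/C ≥120%.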"}, "[4]": {"system": "Mus musculus", "test": "In vivo antitumor activity against P388 mouse leukemia expressed as T/C (median survival time of treated animals / median survival time of untreated controls x 100) at a dose of 0.32 mg/kg", "format": "functional", "outline": "as §1"}, "[5]": {"system": "Mus musculus", "test": "In vivo antitumor activity against P388 mouse leukemia expressed as T/C (median survival time of treated animals / median survival time of untreated controls x 100) at a dose of 0.5 mg/kg", "format": "functional", "outline": "as §1"}, "[6]": {"system": "Mus musculus", "test": "In vivo antitumor activity against P388 mouse leukemia expressed as T/C (median survival time of treated animals / median survival time of untreated controls x 100) at a dose of 0.94 mg/kg", "format": "functional", "outline": "as §1"}, "[7]": {"system": "Mus musculus", "test": "In vivo antitumor activity against P388 mouse leukemia expressed as T/C (median survival time of treated animals / median survival time of untreated controls x 100) at a dose of 12.5 mg/kg", "format": "functional", "outline": "as §1"}, "[8]": {"system": "Mus musculus", "test": "In vivo antitumor activity against P388 mouse leukemia expressed as T/C (median survival time of treated animals / median survival time of untreated controls x 100) at a dose of 0.18 mg/kg", "format": "functional", "outline": "as §1"}},
  "data": [
    {"smiles": "COc1cc2c(c(OC)c1O)-c1cccc(=O)cc1[C@@H](NC(C)=O)CC2", "values": [
      {"measurement": "Tubulin binding", "setting": "[1]", "value": 26, "unit": "%"}
    ]},
    {"smiles": "CCN(CC)c1ccc2c(cc1=O)[C@@H](NC(C)=O)CCc1cc(OC)c(OC)c(OC)c1-2", "values": [
      {"measurement": "minimal effective dose", "setting": "[2]", "value": 0.39, "unit": "mg/kg"},
      {"measurement": "T/C", "setting": "[3]", "value": 216}
    ]},
    {"smiles": "COc1cc2c(c(O)c1OC)-c1cccc(=O)cc1[C@@H](NC(C)=O)CC2", "values": [
      {"measurement": "Tubulin binding", "setting": "[1]", "value": 0, "unit": "%"}
    ]},
    {"smiles": "CNc1ccc2c(cc1=O)[C@@H](NC(C)=O)CCc1cc(OC)c(OC)c(OC)c1-2", "values": [
      {"measurement": "minimal effective dose", "setting": "[2]", "value": 0.04, "unit": "mg/kg"},
      {"measurement": "T/C", "setting": "[4]", "value": 166}
    ]},
    {"smiles": "COc1cc2c(c(OC)c1OC)-c1ccc(OC)c(=O)cc1[C@@H](NC(C)=O)CC2", "note": "[COLCHICINE]", "values": [
      {"measurement": "minimal effective dose", "setting": "[2]", "value": 0.06, "unit": "mg/kg"},
      {"measurement": "T/C", "setting": "[5]", "value": 245}
    ]},
    {"smiles": "COc1c2c(cc3c1-c1ccc(OC)c(=O)cc1[C@@H](NC(C)=O)CC3)OCO2", "values": [
      {"measurement": "minimal effective dose", "setting": "[2]", "value": "> 0.4", "unit": "mg/kg"},
      {"measurement": "T/C", "setting": "[6]", "value": 166}
    ]},
    {"smiles": "COc1c2c(cc3c1-c1cccc(=O)cc1[C@@H](NC(C)=O)CC3)OCO2", "values": [
      {"measurement": "Tubulin binding", "setting": "[1]", "value": 0, "unit": "%"}
    ]},
    {"smiles": "COc1cc2c(c(OC)c1OC)-c1ccc(SCc3ccccc3)c(=O)cc1[C@@H](NC(C)=O)CC2", "values": [
      {"measurement": "minimal effective dose", "setting": "[2]", "value": 3.12, "unit": "mg/kg"},
      {"measurement": "T/C", "setting": "[7]", "value": 214}
    ]},
    {"smiles": "COc1cc2c(c(OC)c1OC)-c1ccc(SC)c(=O)cc1[C@@H](NC(C)=O)CC2", "note": "[THIOCOLCHICINE]", "values": [
      {"measurement": "minimal effective dose", "setting": "[2]", "value": 0.05, "unit": "mg/kg"},
      {"measurement": "T/C", "setting": "[8]", "value": 193}
    ]},
    {"smiles": "COc1cc2c(c(OC(C)=O)c1OC)-c1cccc(=O)cc1[C@@H](NC(C)=O)CC2", "values": [
      {"measurement": "Tubulin binding", "setting": "[1]", "value": 0, "unit": "%"}
    ]}
  ]
}
